Source: PubChem BioAssay
Apaf1 inhib: human Apaf-1 inhibition; inhibition, % at 20 µM; hit rate 0.71% among 330,000; O14727; reconstituted apoptosome caspase-3 activity, DEVD-Rh110 fluorescence; active means inhibition of at least 40% at 20 µM
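Assay system: Apoptosome proteins | Medium: pH 7.5 Hepes buffer with CHAPS, BSA, DTT | Also added: Cytochrome c and DEVD-Rh110 substrate | Times: 30 min plus 50 min, RT | Detection: Rhodamine 110 fluorescence at Ex 480/Em 540 nm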
TDP2 absorb: blocks human TDP2 phosphodiesterase activity | inhibition, % at 12.8 µM | AID 720702 | recombinant TDP2, T5PNP hydrolysis, p-nitrophenol absorbance 415 nm | O95551 | hit rate 0.34% among 370,000;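 active means inhibition above the mean of all tested compounds plus 3 SD, set per campaign, cut at about 25% in these data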
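Test system: human TDP2 enzyme; Input: 120 nM TDP2 per well; Buffer or medium: Mg2+-containing Tris-HCl buffer, pH 7.5; Reagent: 5 mM T5PNP; Dosing: 12.8 µM single point, 1% DMSO; Incubation: reaction 2 h, 37 °C; Detection: p-Nitrophenol epi absorbance; Read-out: % inhibition relative to enzyme-containing and enzyme-free wells; Replicates: single well per compound.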
Fh CTSL1 inh: blocks F. hepatica cathepsin L1 in PFM18AAP counter-screen; recombinant F. hepatica cathepsin L1, Z-Leu-Arg-MCA fluorescence; inhibition, % at 5.96 µM; hit rate 0.49% among 300,000;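 active means inhibition above the mean of all tested compounds plus 3 SD, set per screening campaign, cut at about 17% in these data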
PAD4 inh: blocks human protein arginine deiminase 4; Q9UM07; recombinant PAD4, RCA probe fluorescence polarization; AID 485272; hit rate 0.41% among 330,000; inhibition, % at 6.36 µM;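 active means percent inhibition above a cutoff equal to the mean of all tested compounds plus 3 SD, cut at about 15% in these data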
GSTO1 inh: GSTO1 inhibition, counter-screen for RBBP9 inhibitors; hit rate 1.1% among 300,000; inhibition, % at 5.96 µM; recombinant GSTO1, activity-based probe fluorescence polarization; P78417;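 active means inhibition above the campaign mean inhibition plus 3 SD, cut at about 35% in these data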
Numbers stand for hits; i = inactive; nt = no result given. Compounds with a hit are over-represented: about 1.8% of the library has one in this group of screens.

SMILES	Apaf1 inhib	TDP2 absorb	Fh CTSL1 inh	PAD4 inh	GSTO1 inh
CCOC(=O)C1=C(CSc2nc(C)cc(C)c2C#N)OC(N)=C(C#N)C1c1ccccc1 (stereo not given)	i	i	i	i	i
N#CCC[C@@H]1CC[C@]2(CCCN(C(=O)c3ccno3)C2)O1	nt	i	nt	nt	nt
O=C(NC1CC1)c1ccc2c(c1)S(=O)(=O)c1cc(Cl)ccc1C2=O	i	i	nt	20	nt
Cc1ccc(S(=O)(=O)NCCSc2nnnn2-c2cc(C)ccc2C)cc1	i	i	i	i	35.3
NC(=O)CN1C(=O)C(O)(CC(=O)/C=C\C=C\c2ccccc2)c2ccccc21 (stereo not given)	i	i	i	i	i
Cc1ccc(OCCOCCN2CCN(C)CC2)c([N+](=O)[O-])c1	i	i	18	i	i
COC(CNC(=O)c1ccc2c(c1)ncn2-c1ccc(F)c(F)c1)OC	i	i	18.0	i	i
N#Cc1c2c(c(-n3cnc4ccccc43)n3c1nc1ccccc13)CCC2	45	i	i	i	i
CC(=O)Nc1ccc(S(=O)(=O)NC2=C(N3CCN(Cc4ccccc4)CC3)C(=O)c3ccccc3C2=O)cc1	nt	i	i	i	i
Cc1ccc(-c2nc(C3CCCN(S(=O)(=O)c4ccccc4)C3)no2)cc1 (stereo not given)	nt	i	nt	nt	nt
CC(=O)c1ccccc1NC(=O)CN1C(=O)CS/C1=C\c1nc(-c2ccc(C)cc2)cs1	i	i	17.8	i	i
COC(=O)CN1CCN(C(=O)c2csc(-c3ccccc3)n2)CC1	nt	i	nt	nt	nt
CC(=O)N1CCn2c3c(c4cc(C)ccc42)CCCC31 (stereo not given)	i	i	i	i	i
CCN(CC(=O)Nc1ccccc1C(F)(F)F)C(=O)c1ccccc1Sc1ccccc1C#N	i	i	nt	i	nt
CCCCCCOC(=O)C[N+](C)(C)CCOC1CC2CCC1(C)C2(C)C (stereo not given)	52	i	i	i	i
C[C@@H]1OC(C2CCCCC2)N(C)[C@H]2C[C@H]3c4cc(-c5ccc6c(c5)OCO6)ccc4CCN3C[C@@H]12 (stereo not given in full)	nt	i	nt	nt	nt
COC(=O)c1cc(S(=O)(=O)N2CCN(c3cccc(C(F)(F)F)c3)CC2)cn1C	nt	i	nt	nt	nt
O[C@@H]([C@H](O)[C@H](O)CBr)[C@H](O)CBr	i	i	26	i	i
N/C(=N\OS(=O)(=O)c1ccc2ccccc2c1)c1ccncc1	i	i	42.6	i	i
CCC(/C=C1\Sc2ccc(OC)cc2N1CC)=C\c1sc2ccc(OC)cc2[n+]1CCCS(=O)(=O)[O-]	i	i	i	i	i
COCCN1CCCc2nc(-c3ccc(Br)cc3)ccc21	nt	i	nt	nt	nt
CCc1cc(C(=O)N=Nc2c(O)[nH]c3ccc([N+](=O)[O-])cc23)c2ccccc2n1	i	i	i	i	43
CC(NC(=O)Cn1ncc(Cl)c(Cl)c1=O)C12CC3CC(CC(C3)C1)C2 (stereo not given)	nt	nt	i	i	36.5
Cc1cccc(NC(=O)COC(=O)CNC(=O)C2CCCCC2)c1	i	i	25	i	i
Cc1ccc(S(=O)(=O)Nc2ccc3c4c(cccc24)CC3)c(C)c1	i	i	i	i	i
SMILES	Apaf1 inhib	TDP2 absorb	Fh CTSL1 inh	PAD4 inh	GSTO1 inh
CC(C)OC(=O)CN1C(=O)S/C(=C/c2ccc(N3CCCCC3)o2)C1=O	i	i	17	i	i
COC(=O)[C@]12C[C@H](CC(=O)NCC34CC5CC(CC(C5)C3)C4)C(=O)N(Cc3cccc4ccccc34)C1=C[C@H](C(C)C)O[C@@H]2C1CC1	nt	i	nt	nt	nt
COC(=O)CS(=O)(=O)c1nnc([C@H](Cc2ccccc2)NC(=O)OC(C)(C)C)o1	i	i	24	i	i
CCOC(=O)Cc1nn(Cc2ccc(Cl)cc2)c(=O)c2ccccc12	i	i	18	i	i
O=c1oc(-c2ccccc2)cc(Cl)c1Cl	i	27	i	i	i
O=C(O)c1ccccc1SC1CC(=O)N(c2cccc3ccccc23)C1=O (stereo not given)	nt	i	nt	nt	nt
O=C(N/N=C/c1c[nH]c2ccccc12)c1cccc(O)c1	i	i	i	i	i
O=C(CCCN1CCN(c2ccccc2)CC1)c1ccc(F)cc1	nt	i	nt	nt	nt
COC(=O)c1cccc(Cn2ccc3ccc(-c4ccc5ccn(C(=O)c6ccc(C)cc6)c5c4)cc32)c1	nt	i	nt	nt	nt
C[C@]12c3[nH]c4ccc(Cl)cc4c3CCN1C(=O)[C@@H](CC(=O)NCCCn1ccnc1)C[C@@H]2C(=O)N1CCCCC1	i	i	nt	i	nt
NCCCCCc1nnc(SCC(=O)Nc2cccc(Cl)c2)o1	i	i	17	i	i
Nc1[nH]c2cc(C(F)(F)F)ccc2c1C(=O)N1CCN(CCc2ccccc2)CC1	nt	i	nt	nt	nt
Nn1c(SCC(=O)NC2CCCCC2)nnc1-c1n[nH]c2c1CCC2	nt	i	nt	nt	nt
COC(=O)CSc1cc([N+](=O)[O-])ccc1NC(=O)OC	i	i	18.6	i	i
N#CN(CC(N)=O)c1nc(N2CCCCC2)nc(N2CCCCC2)n1	i	i	25	i	i
CC1CCN(CC(=O)N2c3ccccc3CC2C)CC1 (stereo not given)	i	i	i	i	i
Cc1cc(=O)oc2cc(OCC(=O)NCCN3CCOCC3)c(Cl)cc12	i	i	i	i	i
CCN=C1S/C(=C/c2ccc(-c3ccc(F)cc3)o2)C(=O)N1CC	i	i	18	i	i
CCc1ccccc1N(C(=O)CNC(=O)c1ccco1)C(C(=O)NC1CCCC1)c1cccnc1 (stereo not given)	i	i	i	i	i
COc1cc([N+](=O)[O-])ccc1NC(=O)CN1CCc2cc(OC)c(OC)cc2C1	44.1	i	nt	nt	nt
Cc1ccc([N+](=O)[O-])cc1NC(=S)NCCc1ccccc1	i	i	58	i	i
O=S(=O)(O)c1cc(Cl)cc(N=Nc2ccc(O)cc2O)c1O	nt	i	nt	nt	nt
O=C(NCCc1c[nH]c2ccccc12)OCc1cn(-c2ccc(F)cc2F)nn1	nt	i	nt	nt	nt
CC(C)(C)OC(=O)NC1CCN(c2nc(-c3ccc(Br)cc3)cs2)CC1	nt	i	nt	nt	nt
CCOC(=O)CC(C#N)c1cn(C)c2ccccc12 (stereo not given)	i	i	28.2	i	i
SMILES	Apaf1 inhib	TDP2 absorb	Fh CTSL1 inh	PAD4 inh	GSTO1 inh
CCCCCN1CCCCC(NC(=O)Cc2ccccc2)C1=O (stereo not given)	nt	i	nt	nt	nt
Cc1cccc(/C=C/C(=O)c2cc(Br)ccc(=O)c2O)c1	i	i	i	i	35
COC(=O)c1c(C(=O)OC)c2cccc3cc(-c4ccccc4)c4ccc1c4n32	65	i	i	i	i
O=C(O)CC1S/C(=N/N=C/c2ccc(-c3ccc(Cl)c([N+](=O)[O-])c3)o2)NC1=O (stereo not given)	i	i	i	i	37
CN(C(=O)CCc1nc(-c2ccccc2F)no1)c1ccccc1	i	i	37	i	i
COC(=O)c1cccc(NC(=O)CC2C(=O)NCCN2C(=O)Nc2ccccc2)c1 (stereo not given)	i	i	i	i	i
COC(=O)C(NC(=O)CN1C(=O)c2ccccc2C1=O)c1ccc(O)c(OC)c1 (stereo not given)	i	i	17	i	i
Cc1ccc(C)c(NC(=O)CSc2nnc([C@@H](N)Cc3ccccc3)o2)c1	i	i	17.6	i	i
